The record followed here is ChEMBL document CHEMBL2169740 (J Med Chem, 2012).

Data set [1] can be described thus: AUC in CD1 mouse at 30 mg/kg, po administered as single dose. The format is ADME, organism-based. Also noted: dose 30 mg/kg, route oral. Particulars: plasma. A digest of the protocol: (§1)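 Female CD1 mice given one oral gavage dose (30, 50 or 200 mg/kg), n=3 per test article. Blood drawn from three mice at 15, 30, 60 min and 2, 4, 6, 8, 10, 24 h after dosing. Plasma concentration measured by LCMS over 24 h.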

Data set [2] is described as follows: Cmax in CD1 mouse at 200 mg/kg, po administered as single dose. The format is ADME, organism-based. Also noted: dose 200 mg/kg, route oral. Particulars: in vivo. The method, boiled down: as §1
A short description of data set [3]: Permeability of the compound at pH 7.4 by PAMPA. Type of data set: ADME.
The subject of a further data set is Liver microsomes. As to the kind of experiment: Intrinsic clearance in human liver microsomes after 0.5 to 4 hrs by UPLC-MS analysis. The format is ADME, Microsome. The method, boiled down: (§2)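 Pooled liver microsomes (female CD-1 mouse or mixed-gender human) at 0.5 mg/mL in 0.1 M potassium phosphate pH 7.4 with EDTA, with NADPH-regenerating solutions A+B; 37 °C with shaking; quenched at 0, 0.5, 1, 2, 4 h with cold methanol containing 10 μM warfarin internal standard. UPLC-MS (SIR); k from log peak-area-ratio slope, t1/2 = 0.693/k, CLint normalised to microsomal protein; triplicate.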

For a further data set, the system named is Liver. In words: Intrinsic clearance in CD1 mouse liver microsomes after 0.5 to 4 hrs by UPLC-MS analysis. Type of data set: ADME, Microsome. A digest of the protocol:
as §2

The nature of data set [4]: AUC in CD1 mouse at 200 mg/kg, po administered as single dose. Also noted: dose 200 mg/kg, route oral. Particulars: plasma. Type of data set: ADME, organism-based. The method, boiled down:
as §1

Data set [5] can be described thus: Cmax in CD1 mouse at 30 mg/kg, po administered as single dose. The format is ADME, organism-based. Details: dose 30 mg/kg, route oral. As to conditions: in vivo. The method, boiled down:
as §1

Data set [6] can be described thus: Cmax in CD1 mouse at 50 mg/kg, po administered as single dose. Particulars: in vivo. Type of data set: ADME, organism-based. Also noted: dose 50 mg/kg, route oral. The method, boiled down:
as §1

A short description of data set [7]: AUC (infinity) in CD1 mouse at 50 mg/kg, po administered as single dose. Type of data set: ADME, organism-based. Details: time infinity, dose 50 mg/kg, route oral. Particulars: plasma. A digest of the protocol: as §1
The nature of data set [8]: Permeability of the compound at pH 4.0 by PAMPA. Type of data set: ADME. A digest of the protocol:
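PAMPA: compound diluted in system buffer at pH 7.4 or 4 as donor; membrane coated with GIT lipid; acceptor buffer; stirred 30 min with 40 μm aqueous boundary layer. UV spectra (250–500 nm) of reference, donor and acceptor; permeability coefficient from spectral AUCs; triplicate.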

Regarding `CCCOc1cccc(-c2[nH]c3cc(OC)ccc3c(=O)c2C(=O)OCC)c1`, the AUC(0-inf) in [1] worked out at 1.6 µM·h; in [4], 7.7 µM·h. For the same compound, the peak concentration (Cmax) was 1800 nM in data set [2] and 300 nM in data set [5]. This compound also registered a permeability in data set [3] of 340 ×10⁻⁶ cm/s. For the same compound, the “Intrinsic clearance (CLint)” value turned out to be 12 µL/min/mg in the data set on Liver microsomes and 39 µL/min/mg in the data set on Liver.

`COc1cc2[nH]c(-c3cccc(Oc4ccccc4)c3)c(C(=O)OCCO)c(=O)c2cc1F` gave a permeability in [3] of 620 ×10⁻⁶ cm/s. Moreover, the “Intrinsic clearance (CLint)” value is 4.8 µL/min/mg with Liver microsomes and 11 µL/min/mg in the data set with Liver.

With `CCOC(=O)c1c(-c2cccc(OCC)c2)[nH]c2cc(OC)ccc2c1=O`, the AUC(0-inf) in data set [1] came to 5.1 µM·h; in data set [4], 10 µM·h. Besides, the figures for the Cmax in [2] and in data set [5] were 2400 nM and 1900 nM, respectively. Besides, the permeability in data set [3] is 260 ×10⁻⁶ cm/s. Further, the “Intrinsic clearance (CLint)” value in the data set on Liver microsomes turned out to be 5.7 µL/min/mg; in the data set on Liver, 12 µL/min/mg.

`CCOC(=O)c1c(-c2ccc3c(c2)OCO3)[nH]c2cc(OC)ccc2c1=O`: the AUC(0-inf) in [1] is 6.1 µM·h; in data set [4], 65 µM·h. In addition, the Cmax in data set [2] turned out to be 5000 nM; in [5], 1500 nM. Also, the “Intrinsic clearance (CLint)” value with Liver microsomes and in the data set with Liver was 12 µL/min/mg in each case.

On to `CCOC(=O)c1c(-c2cccc(Oc3ccccc3)c2)[nH]c2cc(OC)ccc2c1=O`, for which the AUC(0-inf) in data set [1] turned out to be 0.15 µM·h; in [4] it was 1 µM·h. In addition, the Cmax in [2] turned out to be 400 nM; in data set [5], 60 nM. The permeability in [3] amounted to 750 ×10⁻⁶ cm/s. Besides, in the data set on Liver, the “Intrinsic clearance (CLint)” value is 35 µL/min/mg.

In the case of `CCOC(=O)c1c(-c2cccc(Br)c2)[nH]c2cc(OC)c(F)cc2c1=O`, the Cmax in data set [6] amounted to 31000 nM; in data set [2], 39000 nM. Also, the AUC(0-inf) in data set [7] was determined as 71 µM·h; in data set [4], 160 µM·h. The permeability in [3] was 670 ×10⁻⁶ cm/s. Further, the “Intrinsic clearance (CLint)” value with Liver microsomes was 1.2 µL/min/mg; in the data set on Liver, 2.7 µL/min/mg.

With `CCOC(=O)c1c(-c2cccc(OC)c2)[nH]c2cc(OC)ccc2c1=O`, the AUC(0-inf) in [1] was 8 µM·h; in data set [4], 7.8 µM·h. Also, the Cmax in [2] stood at 5800 nM; in data set [5], 8000 nM. In addition, the “Intrinsic clearance (CLint)” value with Liver microsomes worked out at 5.7 µL/min/mg; in the data set on Liver it was 7.9 µL/min/mg.

Regarding `CCOC(=O)c1c(-c2cc(F)cc(OC)c2)[nH]c2cc(OC)c(F)cc2c1=O`, the figures for the Cmax in data set [6] and in [2] were 710 nM and 1600 nM, respectively. Also, the AUC(0-inf) in [7] is 9.3 µM·h; in data set [4], 19 µM·h. For the same compound, in data set [3], the permeability came to 230 ×10⁻⁶ cm/s. Also, the “Intrinsic clearance (CLint)” value in the data set on Liver microsomes was 56 µL/min/mg; in the data set on Liver, 6.7 µL/min/mg.

Regarding `CCOC(=O)c1c(-c2cccc(Cl)c2)[nH]c2cc(OC)c(F)cc2c1=O`, the figures for the Cmax in data set [6] and in data set [2] were 38000 nM and 66000 nM, respectively. Besides, the area under the curve AUC(0-inf) in [7] was found to be 130 µM·h; in data set [4], 280 µM·h. In [3], this compound gave a permeability of 410 ×10⁻⁶ cm/s. Moreover, the entries for the “Intrinsic clearance (CLint)” value in the data set with Liver microsomes and in the data set with Liver were 0.5 µL/min/mg and 4 µL/min/mg, respectively.

In [3], `CCOC(=O)c1c(-c2cccc(Oc3ccccc3)c2)[nH]c2cc(OC)c(F)cc2c1=O` showed a permeability of 560 ×10⁻⁶ cm/s. In addition, in the data set with Liver, the “Intrinsic clearance (CLint)” value amounted to 16 µL/min/mg.

For the compound `COc1cc2[nH]c(-c3cccc(Oc4ccccc4)c3)c(C(=O)OCCCN3CCOCC3)c(=O)c2cc1F`, the permeability in data set [8] amounted to 30 ×10⁻⁶ cm/s; in data set [3], 880 ×10⁻⁶ cm/s. The “Intrinsic clearance (CLint)” value worked out at 11 µL/min/mg in the data set on Liver microsomes and 24 µL/min/mg in the data set on Liver.

On to `CCOC(=O)c1c(-c2cccc(Cl)c2)[nH]c2cc(OC)ccc2c1=O`, for which the “Intrinsic clearance (CLint)” value with Liver microsomes is 3.4 µL/min/mg; in the data set on Liver, 16 µL/min/mg.

As for `CCOC(=O)c1c(-c2cccc(-c3ccccc3)c2)[nH]c2cc(OC)ccc2c1=O`, the total exposure AUC(0-inf) in data set [1] is 1.7 µM·h; in data set [4], 4.3 µM·h. The Cmax in [2] is 430 nM; in data set [5], 230 nM. The compound also came in with a permeability in data set [3] of 2900 ×10⁻⁶ cm/s. The “Intrinsic clearance (CLint)” value in the data set with Liver microsomes was 5 µL/min/mg; in the data set on Liver, 5.7 µL/min/mg.
